The nature of the test: Inhibition of GST-tagged mouse Mcl-1 (152 to 309 residues)/FITC-labelled Bim (unknown origin) protein protein interaction at 100 uM by fluorescence polarization method relative to control. The essentials:
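Single-point fluorescence polarization competition at 100 μM. GST-tagged mouse Mcl-1(152–309) (20 nM stock in PBS, 0.005% Tween 20) was mixed with the compound in PBS containing 25% DMSO and 0.005% Tween 20. FITC-Bim-BH3 (10 nM stock in PBS, 5% DMSO) was then added and shaken 3 min at room temperature. Polarization (mP) was read at ex 480/em 535 nm, and percent inhibition is relative to control.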
For orientation: In fluorescence polarisation assays a small probe gives low polarisation when free and higher when bound to something large.

Each structure is given as a SMILES string. Where only a bound is given, the exact number is not on record here.

Consider `CC1(C)CCN(c2ccc(C(=O)S)cc2)CC1`, for which the inhibition is less than 5%.
The figure for `[N-]=[N+]=NS(=O)(=O)c1ccc2ccc(S(=O)(=O)NCCSc3ccccc3)cc2c1` is 14%; for `O=C(S)c1ccc(OC(F)(F)F)cc1` it is less than 5%; for `O=C(S)c1ccco1` it is less than 5%.
The figure for `COc1cc(OC)cc(C(=O)S)c1` is less than 5%; for `[N-]=[N+]=NS(=O)(=O)c1ccc(CN2Cc3c(Cl)cccc3C(Sc3ccccc3)C2)cc1` (configuration not stated) it is 25%.
The figure for `OC(=S)c1ccccc1` is less than 5%; for `Cc1nc(-c2ccccc2)sc1C(=O)S` it is less than 5%.
With `O=C(S)c1cccc([N+](=O)[O-])c1`, the inhibition is less than 5%.
The figure for `O=C(S)c1ccno1` is less than 5%.
The same measure for `O=C(S)c1cccc2ccccc12`: less than 5%; for `COc1cc2c(cc1OC)C(O)N(CC(=O)O)CC2` (configuration not stated): less than 5%.

The term inhibition denotes how much of the control response was suppressed. Lower therefore signals little suppression.

These data come from ChEMBL document CHEMBL5380845, “Going beyond Binary: Rapid Identification of Protein-Protein Interaction Modulators Using a Multifragment Kinetic Target-Guided Synthesis Approach” (J Med Chem, 2023).
